Results filed as inconclusive are left out.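 The calls were made as follows, unless noted: active = viability increase at or above a cutoff of the median across tested compounds plus 3 SD (cut at about 8.5% in these data, passing the limit was not always enough); inconclusive = some gains above the cutoff, reason not given; inactive = the rest.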
What was measured:
[1] = S. cerevisiae growth inhibition in permissive medium (OD615), pilot counter-assay for S. cerevisiae lifespan shortening project, permissive growth control (AID 705;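 active = growth inhibition above 25% in both replicates, a cutoff set 3 SD above the mean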); settings: OD615, 24 h, at 10 µM, hits give high values
Outline: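 assay system = Saccharomyces cerevisiae strain carrying genetically modified DeaD replicative-lifespan system | medium = SC raffinose/galactose permissive medium | dosing = 10 µM single dose, 0.25% DMSO | schedule = 24 h compound exposure at 30 °C after 4 h pre-growth | measured by = OD at 615 nm | read-out basis = growth inhibition from lowered OD615 after 24 h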

[2] = S. cerevisiae growth inhibition in restrictive medium, OD615, pilot screen, restrictive growth control, yeast lifespan reduction project (AID 706;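 active = growth inhibition above a set limit, 3 SD over mean compound inhibition, in both replicates, cut at about 43% in these data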;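 also: modified DeaD lifespan yeast strain shifted to restrictive glucose medium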); settings: OD615, 48 h, at 10 µM, hits give high values
Outline: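 Buffer or medium: CSMM-D glucose medium. Material: genetically modified Saccharomyces cerevisiae, DeaD replicative lifespan assay strain. Times: 48 h compound exposure at 30 °C. Measured by: optical density at 615 nm.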

[3] = doxorubicin toxicity protection in MRP-1 cells – H69AR cells, CellTiter-Glo, duplicate, MRP-1 activator project, pilot screen (AID 807); settings: H69AR viability with doxorubicin, CellTiter-Glo luminescence; at 10 µM; hits give high values;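 also: compound pretreatment 18-22 h then 72 h combined with doxorubicin; 0% = doxorubicin alone and 100% = vehicle without doxorubicin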
[4] = viability of HCT116 without oncogenic beta-catenin – human colon tumor cells, pilot screen (AID 823;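 active = cell viability at or below a set limit in both duplicate runs, the limit being the all-compound median minus 4 SD, cut at about 23% in these data, passing the limit was not always enough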;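 also: 0% = wells killed by 20 µM Hyamine and 100% = untreated DMSO cell wells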); settings: HCT116 beta-catenin knockout viability, CellTiter-Glo, 60 h; at 10 µM; hits give low values
[5] = viability of PTEN-null HCT116 cells – cell-based, HCT116 clonal line, CellTiter-Glo, pilot screen (AID 824;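 active = viability at or below 27.92% in each of two runs, the all-compound median minus 4 SD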;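 also: 0% = 20 µM Hyamine control and 100% = vehicle cell control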); settings: HCT116 PTEN-deleted viability, 60 h, at 10 µM, hits give low values
[6] = RAM pathway blockade in budding yeast – dse1pr::URA3 reporter, 5-FOA selection, pilot screen (AID 869;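 active = inhibition over a set limit, the all-compound mean plus 3 SD, in both replicate runs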;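 also: 0% = DMSO wells with no growth and 100% = 10 µM 1-NA-PP1 with full growth; RAM network block rescues cells from 5-FOA so hits raise OD615 growth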); settings: S. cerevisiae dse1pr::URA3 5-FOA growth, OD615, 2 d; at 10 µM; hits give high values; strain carries analog-sensitive mutant Cbk1 kinase
[7] = RAM signaling pathway blockade in yeast – S. cerevisiae, Pdr1DBD-CYC8 efflux-inhibited sensitized strain, primary screen (AID 1298;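 active = RAM network inhibition above 8.4% in each of two replicates, 3 SD over the compound average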;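 also: 0% = DMSO untreated cells without growth and 100% = 10 µM 1-NA-PP1 full growth; higher means more yeast growth rescued from 5-FOA killing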); settings: S. cerevisiae cbk1-as DSE1-URA3 strain, 5-FOA growth OD615, 2 d; at 50 µM; hits give high values

O=C(C1=C(O)C(=O)N(c2ncccn2)C1c1cccs1)c1ccco1 (stereo unspecified)
inactive: growth inhibition [1] 0.75% | growth inhibition [2] 7.12% | viability increase [3] -4.29% | viability [4] 86.5% | viability [5] 85.3% | inhibition [6] 1.54% | RAM network inhibition [7] 1.69%

O=C(Nc1nnc(-c2ccccc2)o1)Nc1ccccc1Cl
inactive: growth inhibition [1] -15.5% | growth inhibition [2] -12% | viability increase [3] -0.05% | viability [4] 104% | viability [5] 97.4% | inhibition [6] 0.165% | RAM network inhibition [7] 4.83%

Clc1ccc(-n2ncc3c(NCC4CCCO4)ncnc32)cc1 (stereo unspecified)
inactive: growth inhibition [1] -7.04% | growth inhibition [2] -19.4% | viability increase [3] -5.71% | viability [4] 37.6% | viability [5] 37.2% | inhibition [6] 0.57% | RAM network inhibition [7] 8.53%

O=C(CSc1nnc(Cc2cc(=O)[nH]c(=O)[nH]2)n1-c1ccc(Cl)cc1)NC1CCCC1
inactive: growth inhibition [1] -14.1% | growth inhibition [2] -17.7% | viability increase [3] -0.76% | viability [4] 108% | viability [5] 104% | inhibition [6] 1.92% | RAM network inhibition [7] 0.32%

Nc1nc(Nc2ccccc2Br)nc(C(F)(F)F)n1
inactive: growth inhibition [1] -3.56% | growth inhibition [2] 4.02% | viability increase [3] 0.23% | viability [4] 104% | viability [5] 93.4% | inhibition [6] 1.84% | RAM network inhibition [7] 0.72%

COc1ccc(C(CNC(=O)C2CC(=O)N(Cc3ccc(C)cc3)C2)N(C)C)cc1 (stereo unspecified)
inactive: growth inhibition [1] -1.76% | growth inhibition [2] -7.34% | viability increase [3] -0.21% | viability [4] 96% | viability [5] 95.7% | inhibition [6] 1.3% | RAM network inhibition [7] 1.64%

C=C(C)CSc1nc2c(c(=O)[nH]c(=O)n2C)n1CCC(C)C
inactive: growth inhibition [1] -17.9% | growth inhibition [2] -22.9% | viability increase [3] -2.5% | viability [4] 80.8% | viability [5] 80.9% | inhibition [6] 1.38% | RAM network inhibition [7] 1.85%

CCCCCCn1c(CN2CCN(CCO)CC2)nc2c1c(=O)n(C)c(=O)n2C
inactive: growth inhibition [1] -6.85% | growth inhibition [2] -11.2% | viability increase [3] -4.86% | viability [4] 86.2% | viability [5] 89.4% | inhibition [6] 2.5% | RAM network inhibition [7] 2.43%

CCC(CC)C(=O)Nc1ccccc1NC(C)=O
inactive: growth inhibition [1] -3.13% | growth inhibition [2] 0.295% | viability increase [3] 0.4% | viability [4] 99.8% | viability [5] 98% | inhibition [6] 0.36% | RAM network inhibition [7] 4.35%

CCCCNC(=O)C1c2cc(OC)c(OC)cc2C(=O)N(C)C1c1ccc(OC)cc1 (stereo unspecified)
inactive: growth inhibition [1] -7.31% | growth inhibition [2] -7.21% | viability increase [3] -2.49% | viability [4] 92.5% | viability [5] 98.4% | inhibition [6] 1.63% | RAM network inhibition [7] 1.97%

Cc1nc2ccccc2c2oc(C(=O)N3CCc4ccccc43)cc12
inactive: growth inhibition [1] -11.5% | growth inhibition [2] -16.6% | viability increase [3] -0.71% | viability [4] 95.5% | viability [5] 89.1% | inhibition [6] 0.625% | RAM network inhibition [7] -0.73%

CCC(CC)C(=O)Nc1cc(C)c2c(=O)oc3ccccc3c2n1
inactive: growth inhibition [1] -17.2% | growth inhibition [2] -12.2% | viability increase [3] -5.01% | viability [4] 62.5% | viability [5] 64.2% | inhibition [6] 2.33% | RAM network inhibition [7] 9.87%

CCSc1nc2ccccc2n1S(=O)(=O)c1ccccc1
inactive: growth inhibition [1] -13.9% | growth inhibition [2] -20.8% | viability increase [3] -0.8% | viability [4] 101% | viability [5] 100% | inhibition [6] 0.395% | RAM network inhibition [7] 1.37%

O=C1NCCCC1C(=O)N1CCN(C(=O)c2ccco2)CC1 (stereo unspecified)
inactive: growth inhibition [1] -3.22% | growth inhibition [2] -1.05% | viability increase [3] -0.63% | viability [4] 106% | viability [5] 98.6% | inhibition [6] -0.03% | RAM network inhibition [7] 0.31%

O=C(O)CC1Sc2ccccc2NC1=O (stereo unspecified)
inactive: growth inhibition [1] -7.26% | growth inhibition [2] 0.575% | viability increase [3] -1.79% | viability [4] 90.2% | viability [5] 96% | inhibition [6] 1.49% | RAM network inhibition [7] 4.47%

O=C(COc1ccc2c3c(c(=O)oc2c1)CCC3)c1ccc2c(c1)OCO2
inactive: growth inhibition [1] -8.44% | growth inhibition [2] -1.49% | viability increase [3] 2.35% | viability [4] 63.2% | viability [5] 65.1% | inhibition [6] 2.27% | RAM network inhibition [7] 7.83%

CP(=O)(COC(=O)c1ccccc1)COC(=O)c1ccccc1
inactive: growth inhibition [1] -20.8% | growth inhibition [2] -19% | viability increase [3] -0.63% | viability [4] 100% | viability [5] 96.5% | inhibition [6] 3.13% | RAM network inhibition [7] 1.26%

COc1ccc(-c2cn3c(C)c(C(=O)NCc4ccc5c(c4)OCO5)sc3n2)cc1
inactive: growth inhibition [1] -4.21% | growth inhibition [2] 7.5% | viability increase [3] -3.02% | viability [4] 99.8% | viability [5] 100% | inhibition [6] 3.06% | RAM network inhibition [7] 3.34%

Source: PubChem BioAssay
